growth, GI50 and IC50 data for 18 compounds are collected here from ChEMBL document CHEMBL2046306, “Synthesis of 6-substituted 9-methoxy-11H-indeno[1,2-c]quinoline-11-one derivatives as potential anticancer agents” (Bioorg Med Chem, 2012).

The subject of assay [1] is NCI-H460. The assay is described as follows: Antiproliferative activity against human NCI-H460 cells assessed as growth at 100 uM after 48 hrs by alamar blue assay. The following applies: NCI-H460, 48 h, read-out: Activity. Format: functional. The method in brief: (§1)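 Single-dose prescreen in a three-line NCI panel (NCI-H460, MCF7, SF-268). Cells were inoculated and preincubated on microtiter plates, then exposed to test agent at 100 μM for 48 h. Alamar blue end-point. Growth is expressed as percent of untreated control cells.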
Background: Alamar Blue is a resazurin reagent that responds to reducing activity.

A further assay concerns SF-268. Kind of assay: Antiproliferative activity against human SF268 cells assessed as growth at 100 uM after 48 hrs by alamar blue assay. Format: functional. The following applies: SF-268, 48 h, read-out: Activity. Put shortly: as §1
Another assay relates to MCF7. Kind of assay: Antiproliferative activity against human MCF7 cells assessed as growth at 100 uM after 48 hrs by alamar blue assay. The following applies: MCF7, 48 h, read-out: Activity. Format: functional. The method in brief: as §1
The subject of a further assay is SR. The assay is described as follows: Growth inhibition of human SR cells after 48 hrs by sulforhodamine B assay. The format is functional. The method in brief: (§2)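 NCI 60-line screen. Cells grown in RPMI 1640 with 5% FBS and 2 mM L-glutamine, seeded at 5000-40,000 cells/well and preincubated 24 h at 37 °C. Compounds added at five 10-fold dilutions, highest well concentration 10E-4 M. Exposure 48 h in 5% CO2 at 100% humidity. Endpoint is sulforhodamine B with optical density read-out. GI50 is the concentration giving 50% growth inhibition versus control.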
For orientation: In SRB staining, fixed cells bind dye roughly in proportion to their protein.

The subject of the next assay is A549. The assay is described as follows: Growth inhibition of human A549 cells after 48 hrs by sulforhodamine B assay. The following applies: A549, 48 h. Format: functional, cell-based. The method in brief:
(§3)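 NCI 60-line screen. Cells grown in RPMI 1640 with 5% FBS and 2 mM L-glutamine, seeded at 5000–40,000 cells/well, preincubated 24 h at 37 °C. Five 10-fold dilutions added, highest well concentration 10E-4 M. Incubated 48 h in 5% CO₂ at 100% humidity. Sulforhodamine B read-out by optical density; GI50 taken from dose-response curves versus control.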

The test system of a further assay is U-251. The assay is described as follows: Growth inhibition of human U251 cells after 48 hrs by sulforhodamine B assay. The following applies: U-251, 48 h. The format is functional. The method in brief: as §2
The subject of another assay is HCT-116. Kind of assay: Growth inhibition of human HCT116 cells after 48 hrs by sulforhodamine B assay. The format is functional. The following applies: HCT-116, 48 h. Put shortly: as §3
In the next assay the test system is RXF 393. The assay is described as follows: Growth inhibition of human RXF393 cells after 48 hrs by sulforhodamine B assay. The format is functional. The following applies: RXF 393, 48 h. The method in brief:
as §2

The subject of the next assay is CCRF-CEM. The assay is described as follows: Growth inhibition of human CCRF-CEM cells after 48 hrs by sulforhodamine B assay. The format is functional. Put shortly:
as §3

A further assay deals with IGROV-1. Kind of assay: Growth inhibition of human IGROV1 cells after 48 hrs by sulforhodamine B assay. Format: functional. The following applies: IGROV-1, 48 h. Put shortly:
as §3

Assay [2] is described as follows: Growth inhibition of human Hs 578T cells after 48 hrs by sulforhodamine B assay. The format is functional. Put shortly:
as §3

The test system of the next assay is SK-MEL-5. Kind of assay: Growth inhibition of human SK-MEL-5 cells after 48 hrs by sulforhodamine B assay. Format: functional. The following applies: SK-MEL-5, 48 h. The method in brief:
as §2

The test system of the next assay is DU-145. Kind of assay: Growth inhibition of human DU145 cells after 48 hrs by sulforhodamine B assay. The format is functional. The following applies: DU-145, 48 h. Put shortly:
as §3

Assay [3] concerns NCI-H460. Kind of assay: Growth inhibition of human NCI-H460 cells after 48 hrs by sulforhodamine B assay. The format is functional. The following applies: NCI-H460, 48 h. The method in brief:
as §3

`CO/N=C1/c2cc(OC)ccc2-c2c(Nc3ccc(/C(C)=N/OC)cc3)nc3ccccc3c21`: the values for the growth at 100 µM in the assay with NCI-H460 [1], with SF-268 and in the assay with MCF7 were 112%, 108% and 89%, respectively.
For the compound `COc1ccc(Nc2nc3ccccc3c3c2-c2ccc(OC)cc2C3=O)c(OC)c1`, the values for the growth at 100 µM in the assay with NCI-H460 [1], with SF-268 and in the assay with MCF7 were 110%, 107% and 103%, respectively.
One may read the GI50 as the concentration giving 50% growth inhibition. Higher therefore signals less potent growth inhibition. As to `COc1ccc2c(c1)C(=O)c1c-2c(Nc2ccc(Cl)cc2)nc2ccccc12`, the 50% growth inhibitory concentration (GI50) with SR, with A549, with U-251, with HCT-116, in the assay on RXF 393 and with CCRF-CEM was 15.1 µM throughout. For the same compound, the GI50 (in the assay with IGROV-1; in [2]; in the assay with SK-MEL-5; in the assay with DU-145) was 15.1 µM each time. The growth at 100 µM in the assay with NCI-H460 [1] was 10%; in the assay with SF-268, 42%; in the assay with MCF7, 96%.
For `CO/N=C1/c2cc(OC)ccc2-c2c(Nc3cccc(/C(C)=N/OC)c3)nc3ccccc3c21`, the growth at 100 µM in the assay with NCI-H460 [1] worked out at 82%; with SF-268, 92%; in the assay on MCF7, 80%.
One may read the IC50 as the point on the concentration scale where inhibition reaches its midpoint. `CN(C)CCCOc1ccc(-c2nc3ccc(OCCCN(C)C)cc3c3c2-c2ccc(OCCCN(C)C)cc2C3=O)cc1` came in with an IC50 in the assay with A549 of 0.68 µM.
Consider `COc1ccc2c(c1)C(=O)c1c-2c(Nc2ccc(OC)c(OC)c2)nc2ccccc12`, for which the growth at 100 µM was determined as 68% in the assay with NCI-H460 [1], 41% in the assay with SF-268 and 90% in the assay with MCF7.
As for `COc1ccc2c(c1)C(=O)c1c-2c(Nc2cccc(C(C)=O)c2)nc2ccccc12`, the GI50 was 21.4 µM in the assay with SR; 17.7 µM with A549; 3.09 µM in the assay with U-251; 2.63 µM in the assay with HCT-116; 9.77 µM in the assay with RXF 393; 12.9 µM in the assay with CCRF-CEM. Moreover, the GI50 with IGROV-1 came to 3.63 µM; in assay [2], 3.16 µM; in the assay with SK-MEL-5, 5.25 µM; in the assay with NCI-H460 [3], 23.5 µM; in the assay on DU-145, 11.8 µM. Also, the growth at 100 µM was 0% in the assay with NCI-H460 [1], 7% in the assay with SF-268 and 17% with MCF7.
Turning to `COc1ccc2c(c1)C(=O)c1c-2c(Nc2ccc(F)c(F)c2)nc2ccccc12`, the growth at 100 µM in the assay with NCI-H460 [1] was 96%; in the assay with SF-268 it was 69%; in the assay with MCF7 it was 106%.
With `COc1ccc2c(c1)/C(=N\OC(C)=O)c1c-2c(Nc2cccc(/C(C)=N/OC(C)=O)c2)nc2ccccc12`, the concentration for 50% growth inhibition (GI50) in the assay with SR, in the assay on A549, in the assay with U-251, in the assay with HCT-116, in the assay with RXF 393 and in the assay with CCRF-CEM was 53.7 µM in each case. In addition, the GI50 (with IGROV-1; in assay [2]; with SK-MEL-5; in the assay on DU-145) was 53.7 µM in each case. The growth at 100 µM with NCI-H460 [1] was determined as 96%; in the assay on SF-268, 43%; in the assay on MCF7, 32%.
Regarding `COc1ccc2c(c1)/C(=N\O)c1c-2c(Nc2cccc(/C(C)=N/O)c2)nc2ccccc12`, the concentration for 50% growth inhibition (GI50) in the assay on SR, in the assay with A549, in the assay on U-251, in the assay with HCT-116, with RXF 393 and in the assay with CCRF-CEM was 28.2 µM throughout. The GI50 (with IGROV-1; in assay [2]; in the assay with SK-MEL-5; in the assay on DU-145) was 28.2 µM throughout. Further, the growth at 100 µM in the assay with NCI-H460 [1] was 11%; in the assay on SF-268, 66%; in the assay with MCF7, 84%.
`COc1cccc(Nc2nc3ccccc3c3c2-c2ccc(OC)cc2C3=O)c1`: the growth at 100 µM was found to be 83% in the assay with NCI-H460 [1], 87% in the assay on SF-268 and 79% in the assay with MCF7.
Consider `COc1ccc2c(c1)/C(=N\O)c1c-2c(Nc2ccc(/C(C)=N/O)cc2)nc2ccccc12`, for which the GI50 was 1.48 µM in the assay with SR; 1.45 µM in the assay with A549; 2.29 µM in the assay on U-251; 1.48 µM in the assay with HCT-116; < 0.01 µM with RXF 393; 4.17 µM in the assay with CCRF-CEM. In addition, the 50% growth inhibitory concentration (GI50) is 15.1 µM with IGROV-1; 7.08 µM in [2]; 3.8 µM with SK-MEL-5; 29.5 µM in the assay with NCI-H460 [3]; 2.04 µM in the assay on DU-145. In addition, the growth at 100 µM stood at 0% in the assay on NCI-H460 [1], 2% in the assay on SF-268 and 1% in the assay on MCF7.
With `COc1ccc2c(c1)C(=O)c1c-2c(NCCN(C)C)nc2ccccc12`, the GI50 with SR, in the assay on A549, in the assay with U-251, with HCT-116, with RXF 393 and in the assay on CCRF-CEM was 3.47 µM in each case. In addition, the GI50 (in the assay with IGROV-1; in assay [2]; in the assay with SK-MEL-5; in the assay with DU-145) was 3.47 µM each time. Besides, the figures for the growth at 100 µM in the assay on NCI-H460 [1], in the assay with SF-268 and in the assay on MCF7 were 0%, 6% and 0%, respectively.
For the compound `COc1ccc2c(c1)/C(=N\OC(C)=O)c1c-2c(Nc2ccc(/C(C)=N/OC(C)=O)cc2)nc2ccccc12`, the 50% growth inhibitory concentration (GI50) in the assay with SR, in the assay on A549, in the assay on U-251, in the assay with HCT-116, in the assay with RXF 393 and in the assay with CCRF-CEM was 52.5 µM throughout. Besides, the GI50 (with IGROV-1; in [2]; in the assay with SK-MEL-5; with DU-145) was 52.5 µM each time. For the same compound, the growth at 100 µM was found to be 37% in the assay with NCI-H460 [1], 36% in the assay with SF-268 and 24% with MCF7.
In the assay with A549, `COc1ccc2c(c1)/C(=N\OCCCN)c1c-2c(N2CCNCC2)nc2ccccc12` displayed an IC50 of 0.64 µM.
Take `COc1ccc2c(c1)C(=O)c1c-2c(Nc2ccc(C(C)=O)cc2)nc2ccccc12`: the GI50 in the assay with SR, with A549, in the assay with U-251, with HCT-116, in the assay with RXF 393 and in the assay on CCRF-CEM was 39.8 µM throughout. In addition, the GI50 (in the assay with IGROV-1; in assay [2]; in the assay with SK-MEL-5; with DU-145) was 39.8 µM in each case. For the same compound, the growth at 100 µM in the assay on NCI-H460 [1] was 18%; in the assay on SF-268, 11%; in the assay on MCF7, 61%.
Take `COc1ccc(Nc2nc3ccccc3c3c2-c2ccc(OC)cc2C3=O)cc1`: the growth at 100 µM in the assay on NCI-H460 [1] came to 69%; in the assay on SF-268, 65%; with MCF7 it was 74%.
As for `COc1ccc2c(c1)C(=O)c1c-2c(Nc2ccc(F)cc2F)nc2ccccc12`, the figures for the growth at 100 µM in the assay on NCI-H460 [1], in the assay with SF-268 and in the assay with MCF7 were 96%, 68% and 99%, respectively.
